Source: ChEMBL document CHEMBL1153556, “Antiplasmodial activity of [(aryl)arylsulfanylmethyl]Pyridine” (Antimicrob Agents Chemother, 2008)
Active and inactive are the calls of the source. No cut-off for these calls is given here.

Tests used:
[1] = molecular target: T1, Histidine-rich protein PFHRP-II (Plasmodium falciparum, UniProt P05227); assay: Inhibition of hemozoin formation after 48 hrs in chloroquine-sensitive Plasmodium falciparum NF54; type: functional
T1 sequence (P05227 whole entry): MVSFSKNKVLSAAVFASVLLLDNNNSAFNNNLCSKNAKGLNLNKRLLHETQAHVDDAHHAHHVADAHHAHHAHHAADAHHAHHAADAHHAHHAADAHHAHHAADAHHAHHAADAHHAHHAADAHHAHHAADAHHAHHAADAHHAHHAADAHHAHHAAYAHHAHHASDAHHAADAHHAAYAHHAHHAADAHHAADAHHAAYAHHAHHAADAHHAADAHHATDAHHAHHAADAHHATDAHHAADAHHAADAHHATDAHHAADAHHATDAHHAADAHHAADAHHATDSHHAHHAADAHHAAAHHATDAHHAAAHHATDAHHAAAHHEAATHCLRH
Procedure, shortened: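 P. falciparum NF54 culture (5% parasitemia) was ring-synchronized with 5% d-sorbitol, then exposed to graded drug concentrations for 48 h. Parasites were freed with saponin, sonicated and washed with 2% SDS. The pellet was digested overnight at 37°C with proteinase K (2 μg/ml) in Tris/SDS/CaCl2 and treated with 6 M urea for 3 h. After further SDS washes, hemozoin was dissolved in 20 mM NaOH/2% SDS and read at 400 nm.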

[2] = molecular target: Heme; assay: Binding affinity to heme by optical difference spectroscopy
Procedure, shortened: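 Heme in 100 mM acetate buffer pH 5.2 at 25 ± 1°C, 1-cm quartz cell, was titrated with successive additions of compound (5 to 40 μM). Soret and difference spectra were recorded after each addition. KD came from a double-reciprocal plot of 1/ΔA362 against 1/[ligand]; mean ± SEM.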

[3] = tested on: Plasmodium falciparum; assay: Antiplasmodial activity after 48 hrs against chloroquine-sensitive Plasmodium falciparum NF54 by [3H]hypoxanthine uptake; type: functional, organism-based
Procedure, shortened: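 Ring-stage cultures were synchronized with 5% d-sorbitol. At 0.5 to 1% parasitemia they were grown in multiwell plates (200 μl/well) across a range of concentrations, with chloroquine as positive control. After 48 h, [3H]hypoxanthine (0.7 μCi/well) was added and culture continued 48 h. Parasites were washed in PBS, dissolved in 3 N NaOH (37°C, 6 h) and counted by β-counter. IC50 reported as mean ± SEM.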

[4] = molecular target: Plasmodium yoelii; assay: Inhibition of hemozoin formation after 48 hrs in multi drug-resistant Plasmodium yoelii
[5] = tested on: Plasmodium falciparum; assay: Antiplasmodial activity as increased heme accumulation after 48 hrs against chloroquine-sensitive Plasmodium falciparum NF54 at 10-100 uM by spectrophotometry; type: functional, organism-based
Procedure, shortened: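 Cultures were exposed to a range of concentrations for 48 h, then pelleted and washed in PBS. Each pellet was solubilized in 1 ml concentrated formic acid. Heme was read at 398 nm (ε = 1.56 × 10^5 M−1 cm−1) and expressed as nmol/mg cell protein.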

[6] = tested on: Plasmodium falciparum; assay: Induction of oxidative stress as decreased glutathione after 48 hrs in chloroquine-sensitive Plasmodium falciparum NF54 by TCA assay; type: functional, organism-based
Procedure, shortened: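 Parasites at 4% parasitemia were treated 48 h, then isolated and sonicated in 20 mM ice-cold EDTA. The lysate was deproteinized with equal-volume 10% TCA, and the supernatant mixed with 0.8 M Tris-HCl pH 9 containing 20 mM DTNB. A412 was read against a GSH standard and expressed as % of control.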

[7] = tested on: Plasmodium falciparum; assay: Induction of oxidative stress as lipid peroxide formation after 48 hrs in chloroquine-sensitive Plasmodium falciparum NF54; type: functional, organism-based
Procedure, shortened: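 Ring-synchronized culture (4% parasitemia) was treated 48 h, and parasites were isolated and lysed in PBS. Lysate was heated with TCA–thiobarbituric acid in 1 N HCl at 100°C for 15 min, cooled and centrifuged. A535 of the supernatant was read against a tetraethoxypropane standard, expressed as nmol/mg lysate protein.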

[8] = tested on: Plasmodium falciparum; assay: Induction of oxidative stress as increased H2O2 formation after 48 hrs in chloroquine-sensitive Plasmodium falciparum NF54 by spectrofluorimetry; type: functional, organism-based
Procedure, shortened: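 Parasites at 4% parasitemia were treated 48 h, then loaded 30 min with 10 μM 2′,7′-dichlorofluorescein diacetate. They were isolated and lysed by mild sonication at 4°C. Dichlorofluorescein fluorescence was read at ex 502/em 523 nm and expressed as intensity/mg lysate protein.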

[9] = tested on: Plasmodium falciparum; assay: Induction of oxidative stress as increased hydroxyl radical formation after 48 hrs in chloroquine-sensitive Plasmodium falciparum NF54 by fast blue BB assay; type: functional, organism-based
Procedure, shortened: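 Ring/early-trophozoite culture (2% parasitemia) was grown 48 h with compound plus 20 μl of 25% DMSO as ·OH trap, re-dosed at each daily medium change; a parasite-only control had neither. Isolated parasites were lysed in water, and methanesulfinic acid from the DMSO–·OH reaction was extracted for quantitation.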

[10] = tested on: Plasmodium yoelii; assay: Antiplasmodial activity as decreased mitochondrial transmembrane potential after 1 hrs against multi drug-resistant Plasmodium yoelii trophozoite infected Swiss mice (Mus musculus) erythrocytes at 10 uM by JC1 uptake; type: functional, organism-based
[11] = tested on: Plasmodium falciparum; assay: Antiplasmodial activity after 48 hrs against chloroquine-sensitive Plasmodium falciparum NF54 by [3H]hypoxanthine uptake in presence of PBN; type: functional, organism-based
Procedure, shortened: (§1)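 Cultures at 4% parasitemia received test compound at 40 μM for 48 h, plus the ·OH scavenger PBN (40 mM) or mannitol (10 mM). Growth was read as [3H]hypoxanthine incorporation, β-counting, n = 6, mean ± SEM.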

[12] = tested on: Plasmodium falciparum; assay: Antiplasmodial activity after 48 hrs against chloroquine-sensitive Plasmodium falciparum NF54 by [3H]hypoxanthine uptake in presence of mannitol; type: functional, organism-based; procedure, shortened: as §1
[13] = tested on: Plasmodium falciparum; assay: Antiplasmodial activity as parasite growth after 24 hrs against chloroquine-sensitive Plasmodium falciparum NF54 infected human B+ erythrocytes at <40 uM 24 hrs preinfection by [3H]hypoxanthine uptake; type: functional, organism-based
Procedure, shortened: (§2)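 Uninfected human B+ RBC at 5% hematocrit were preincubated 24 h in CRPMI with compound up to 40 μM; DMSO served as control. Cells were washed three times, then inoculated with trophozoite-rich parasitized RBC (4 to 5% parasitemia). After one intraerythrocytic cycle, [3H]hypoxanthine (0.7 μCi/well) was added for 24 h. Cells were filter-harvested and counted (cpm), n = 6.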

[14] = tested on: MCF7; assay: Cytotoxicity against human MCF7 cells assessed as cell viability at 10 to 1000 uM after 24 hrs by MTT assay; type: cell-based; settings: mcf7, 24 h
[15] = tested on: Plasmodium yoelii; assay: Antiplasmodial activity as reduced parasitaemia at day 4 against multi drug-resistant Plasmodium yoelii infected BALB/c mice (Mus musculus) at 10 mg/kg intraperitoneal dose 6 hrs post infection and daily for 3 days by Giemsa stain; type: functional; design: scale not given: the % may be the effect or the level left
Procedure, shortened: (§3)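 BALB/c mice (22 ± 2 g), five per group, infected intraperitoneally on day 0 with 10^5 parasitized RBC of P. yoelii resistant to chloroquine, mefloquine and halofantrine. Dosing was intraperitoneal in groundnut oil (0.2 ml), starting 6 h after inoculation and given once daily on days 0–3. Parasitemia was read on Giemsa thin smears on day 4. Group means gave % suppression [(C−T)/C]×100 against vehicle controls; α-β-arteether served as the positive control.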

[16] = tested on: Plasmodium yoelii; assay: Antiplasmodial activity as reduced parasitaemia at day 4 against multi drug-resistant Plasmodium yoelii infected BALB/c mice (Mus musculus) at 25 mg/kg intraperitoneal dose 6 hrs post infection and daily for 3 days by Giemsa stain; type: functional; design: scale not given: the % may be the effect or the level left; procedure, shortened: as §3
[17] = tested on: Plasmodium yoelii; assay: Antiplasmodial activity as reduced parasitaemia at day 4 against multi drug-resistant Plasmodium yoelii infected BALB/c mice (Mus musculus) at 50 mg/kg intraperitoneal dose 6 hrs post infection and daily for 3 days by Giemsa stain; type: functional; design: scale not given: the % may be the effect or the level left; procedure, shortened: as §3
[18] = molecular target: T2, Histidine-rich protein PFHRP-II (Plasmodium falciparum) (UniProt P05227); assay: Inhibition of hemozoin formation after 48 hrs against chloroquine-sensitive Plasmodium falciparum NF54 at 10 to 100 uM by spectrophotometry; type: functional
T2 sequence (whole entry): T1 sequence (P05227 whole entry)
Procedure, shortened: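 Ring-synchronized culture (5% parasitemia, sorbitol) was treated 48 h across a concentration range. Parasites were saponin-isolated and sonicated, and the pellet washed in 2% SDS. It was digested with proteinase K (2 μg/ml, 37°C overnight), treated with 6 M urea for 3 h, and washed in SDS. Hemozoin was dissolved in 20 mM NaOH/2% SDS and read at 400 nm.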

[19] = tested on: MCF7; assay: Cytotoxicity against human MCF7 cells assessed as cell viability after 24 hrs by MTT assay; type: cell-based; settings: MCF7, 24 h
[20] = tested on: Plasmodium falciparum; assay: Antiplasmodial activity as parasite invasion after 24 hrs against chloroquine-sensitive Plasmodium falciparum NF54 infected human B+ erythrocytes at <40 uM 24 hrs preinfection by [3H]hypoxanthine uptake; type: functional, organism-based; procedure, shortened: as §2
[21] = Selectivity index ratio of IC50 for human MCF7 cells to IC50 for chloroquine-sensitive Plasmodium falciparum NF54; type: functional
Procedure, shortened: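 Selectivity index = MCF-7 MTT IC50 divided by P. falciparum NF-54 [3H]hypoxanthine-uptake IC50.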

[22] = tested on: Plasmodium yoelii; assay: Antiplasmodial activity as reduced parasitaemia at day 4 against multi drug-resistant Plasmodium yoelii infected BALB/c mice (Mus musculus) at 100 mg/kg intraperitoneal dose 6 hrs post infection and daily for 3 days by Giemsa stain; type: functional; design: scale not given: the % may be the effect or the level left; procedure, shortened: as §3

Row | Structure (SMILES) | IC50 [1] [µM] | Kd [2] [µM] | IC50 [3] [µM] | IC50 [4] [µM] | Activity [6] | Activity [7] | Activity [8] | Activity [9] | Activity [14] | Activity [16] [%] | Activity [17] [%] | Activity [18] | IC50 [19] [µM] | also measured
1 | COc1ccc(C(Sc2ccc(C)cc2)c2cccnc2)cc1 (stereo not drawn) | 40 | 12 | 20 | 20 |  |  |  |  |  |  |  |  |  | 
2 | COc1ccc(C(Sc2ccc(Cl)cc2)c2cccnc2)cc1 (stereo not drawn) | 40 |  | 12 | 40 |  |  |  |  |  |  |  |  |  | 
3 | COc1ccc(C(Sc2ccc3ccccc3c2)c2cccnc2)cc1 (stereo not drawn) |  |  | 4 |  | Dose-dependent effect | Dose-dependent effect | Dose-dependent effect | Dose-dependent effect | Non-toxic | 65 | 85 | Dose-dependent effect | 650 | Activity [5]: Active; Activity [10]: Active; Activity [11]: inactive; Activity [12]: inactive; Activity [13]: inactive; Activity [15]: 40%; Activity [20]: inactive
4 | COc1ccc(C(Sc2ccccc2)c2cccnc2)cc1 (stereo not drawn) | 11 | 20 | 5 | 18 | Dose-dependent effect | Dose-dependent effect | Dose-dependent effect | Dose-dependent effect | Non-toxic | 30 | 60 | Dose-dependent effect | 1000 | %max [5]: Active; Ratio IC50 [21]: 200; Activity [15]: 20%
5 | COc1ccc(C(Sc2ccccc2C)c2cccnc2)cc1 (stereo not drawn) | 16 | 26 | 8 | 26 | Dose-dependent effect | Dose-dependent effect | Dose-dependent effect | Dose-dependent effect | Non-toxic | 30 | 50 | Dose-dependent effect | 1000 | Activity [5]: Active; Activity [13]: inactive; Ratio IC50 [21]: 125; Activity [22]: 80%
6 | COc1ccc(C(Sc2nc3ccccc3s2)c2cccnc2)cc1 (stereo not drawn) | 35 | 14 | 12 | 40 |  |  |  |  |  |  |  |  |  | 
7 | CCCCCC[C@H]1C(=O)O[C@H](C)[C@H](NC(=O)c2cccc(NC=O)c2O)C(=O)O[C@@H](C)[C@@H]1OC(=O)CC(C)C |  |  |  |  |  |  |  |  |  |  |  |  |  | Activity [10]: Active
8 | COc1ccc(C(Sc2ccc(C)cc2)c2ccccn2)cc1 (stereo not drawn) |  |  | 20 |  |  |  |  |  |  |  |  |  |  | 
